From ChEMBL document CHEMBL1158424, “Design, synthesis and biological investigation of certain pyrazole-3-carboxylic acid derivatives as novel carriers for nitric oxide” (Bioorg Med Chem, 2009) come the findings set out here.

In brackets after ≈: the same amount, converted by molar mass. Activity calls are given as the source filed them. The calls are words filed in the database; no cut-off is given here.

A word on the MIC: it is the lowest concentration that inhibits growth of the organism. One may read the inhibition in vivo as the drop in the measured response relative to a control, in per cent.

One data set concerns Staphylococcus aureus. The experiment in a line: Antibacterial activity against Staphylococcus aureus NCTC 6571 after 24 hrs by agar cup diffusion method. The data set is classed as functional. The essentials:
(§1)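 Nutrient agar seeded with culture, poured 3–4 mm; six 10 mm cups per plate, one as DMF solvent control. Compounds dissolved in DMF (stock 1 mg/mL), two-fold serial dilutions 32–512 µg/mL, 0.1 mL per cup. Incubation 24 h at 37 °C; inhibition zone diameter read in mm. MIC taken as intercept of log concentration versus zone diameter plot; ciprofloxacin reference.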

For data set [1], the system named is Rattus norvegicus. The experiment in a line: Gastrointestinal toxicity in albino rat assessed as ulcer index at 100 mg/kg, po. The data set is classed as organism-based. Details: dose 100 mg/kg, route oral. The settings on record: in vivo. In short, it runs like this:
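Rats from the paw edema study killed by ether overdose; stomachs removed, opened and examined for visible lesions. Each lesion scored 0–5 by length (0 none, 1 petechiae, 2 <1 mm, 3 1–2 mm, 4 2–4 mm, 5 >4 mm erosions). Scores summed per rat; group ulcer index is the mean lesion score.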

For data set [2], the system named is Rattus norvegicus. The experiment in a line: Antiinflammatory activity in albino rat assessed as inhibition of carrageenan-induced paw edema at 100 mg/kg, po administered 30 mins prior to carrageenan challenge measured after 4 hrs. The data set is classed as functional. The essentials:
(§2)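 Male albino rats, 140–150 g, groups of 5, acclimatized 3 days, water only on the last day. Oral dosing in carboxymethylcellulose vehicle 30 min before subplantar 1% carrageenan (0.1 mL) into one hind paw; contralateral paw given saline. Paw thickness by digital plethysmometer at 0–5 h. Percent inhibition from difference between paws, treated versus vehicle control; indomethacin reference; mean ± SEM.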
(The carrageenan paw model is a standard test of acute inflammation.)

For data set [3], the system named is Rattus norvegicus. The data set is described as follows: Antiinflammatory activity in albino rat assessed as inhibition of carrageenan-induced paw edema at 100 mg/kg, po administered 30 mins prior to carrageenan challenge measured after 2 hrs. The format is functional. In short, it runs like this: as §2
In data set [4] the test system is Rattus norvegicus. The data set is described as follows: Antiinflammatory activity in albino rat assessed as inhibition of carrageenan-induced paw edema at 100 mg/kg, po administered 30 mins prior to carrageenan challenge measured after 5 hrs. The format is functional. The essentials: as §2
The next data set deals with Escherichia coli. The data set is described as follows: Antibacterial activity against Escherichia coli C-600 after 24 hrs by agar cup diffusion method. The data set is classed as functional. The essentials: as §1
A short description of data set [5]: Nitric oxide release in phosphate buffer at pH 7.4 after 1 hr by Griess diazotization reaction method in presence of L-cysteine. Details: concentration or dose not given beside the values. The essentials: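 Incubation in pH 7.4 phosphate buffer with L-cysteine for 1 h at 37 °C. Then 1 mL of mixture treated with Griess reagent (sulfanilamide, N-naphthylethylenediamine, phosphoric acid); absorbance read at 540 nm after 25 min. Nitrite quantified against sodium nitrite standard curve; % release = found/theoretical NO × 100.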
(In general: Nitrite, measured by Griess reagent, commonly stands in for NO production.)

Another data set relates to Bacillus subtilis. The experiment in a line: Antibacterial activity against Bacillus subtilis after 24 hrs by agar cup diffusion method. The format is functional. In short, it runs like this: as §1
Data set [6] deals with Rattus norvegicus. The experiment in a line: Gastroprotective activity in albino rat assessed as preventive index at 100 mg/kg, po. The format is functional. In short, it runs like this: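 Preventive index = (UI of ulcered group − UI of treated group)/UI of ulcered group × 100. UI from lesion scoring (0–5 by erosion length) of stomachs of rats from the paw edema study.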

Data set [7] concerns Rattus norvegicus. The data set is described as follows: Antiinflammatory activity in albino rat assessed as inhibition of carrageenan-induced paw edema at 100 mg/kg, po administered 30 mins prior to carrageenan challenge measured after 1 hr. The format is functional. In short, it runs like this:
as §2

Data set [8] deals with Rattus norvegicus. The experiment in a line: Antiinflammatory activity in albino rat assessed as inhibition of carrageenan-induced paw edema at 100 mg/kg, po administered 30 mins prior to carrageenan challenge measured after 3 hrs. The format is functional. The essentials:
as §2

A further data set concerns Pseudomonas aeruginosa. The experiment in a line: Antibacterial activity against Pseudomonas aeruginosa after 24 hrs by agar cup diffusion method. The data set is classed as functional. In short, it runs like this:
as §1

The subject of data set [9] is Rattus norvegicus. The data set is described as follows: Gastrointestinal toxicity in albino rat assessed as incidence of gastric ulceration at 100 mg/kg, po by histopathological study. The format is organism-based, Stomach. Details: dose 100 mg/kg, route oral. As to conditions: in vivo. In short, it runs like this:
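Gastric sections dewaxed, rehydrated, stained with haematoxylin 5–7 min, differentiated in 1% HCl in 70% alcohol, stained with 1% eosin 10 min, dehydrated, cleared in xylene, mounted and examined by light microscopy.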

Turning to `COc1ccc(NC(=O)c2nn(-c3ccccc3)c(-c3ccccc3)c2/C(=N/O)c2ccccc2)cc1`, the MIC entry in the data set on Staphylococcus aureus is “inactive”. For the same molecule, in the data set on Rattus norvegicus [1], the UI is given as 8.5. Besides, the inhibition in vivo at 100 mg/kg in the data set on Rattus norvegicus [2] is 51.5%; in the data set with Rattus norvegicus [3] it was 25%; in the data set with Rattus norvegicus [4], 56.5%; in the data set on Rattus norvegicus [7], 30.9%; in the data set with Rattus norvegicus [8], 36.5%. The minimum inhibitory concentration (MIC) with Escherichia coli (C-600, 24 h) is 2.88 µg/mL (≈ 5.9 µM); in the data set with Bacillus subtilis it was 43.9 µg/mL (≈ 89.8 µM); against Pseudomonas aeruginosa, 9.7 µg/mL (≈ 19.9 µM). Further, the Activity in data set [5] was 8%. The PI in the data set on Rattus norvegicus [6] was 74%.

With `O=C(Nc1ccc(Cl)cc1)c1nn(-c2ccccc2)c(-c2ccccc2)c1C(=O)c1ccccc1`, the Activity result in the data set on Rattus norvegicus [9] was “Toxic”. For the same molecule, the MIC result with Staphylococcus aureus, in the data set with Escherichia coli and in the data set on Bacillus subtilis was “inactive” each time. Further, the UI with Rattus norvegicus [1] is 20.3. For the same molecule, the inhibition in vivo at 100 mg/kg with Rattus norvegicus [2] amounted to 36.5%; in the data set on Rattus norvegicus [3], 40%; in the data set on Rattus norvegicus [4] it was 55.9%; with Rattus norvegicus [7], 45.5%; with Rattus norvegicus [8] it was 35%. Moreover, the MIC against Pseudomonas aeruginosa was 25.1 µg/mL (≈ 52.5 µM).

With `O=C(c1ccccc1)c1c(C(=O)N2CCNCC2)nn(-c2ccccc2)c1-c1ccccc1`, the Activity result in the data set on Rattus norvegicus [9] is given as “Toxic”. The MIC entry in the data set on Staphylococcus aureus is “inactive”. The UI with Rattus norvegicus [1] amounted to 23. The inhibition in vivo at 100 mg/kg came to 51.5% with Rattus norvegicus [2]; 41.7% in the data set on Rattus norvegicus [3]; 66.7% in the data set with Rattus norvegicus [4]; 35% in the data set with Rattus norvegicus [7]; 28.6% in the data set on Rattus norvegicus [8]. For the same molecule, the minimal inhibitory concentration (MIC) in the data set on Escherichia coli (C-600, 24 h) came to 1.92 µg/mL (≈ 4.4 µM); against Bacillus subtilis, 2.18 µg/mL (≈ 4.99 µM); with Pseudomonas aeruginosa, 84.5 µg/mL (≈ 194 µM).

As for `O=C(c1ccccc1)c1c(C(=O)N2CCN(C(=O)CO[N+](=O)[O-])CC2)nn(-c2ccccc2)c1-c1ccccc1`, the Activity entry with Rattus norvegicus [9] was “Non-toxic”; in data set [5], 13.8%. The MIC entry with Staphylococcus aureus was “inactive”. Also, in the data set on Rattus norvegicus [1], the UI is 5.5. Besides, the inhibition in vivo at 100 mg/kg came out at 45.6% with Rattus norvegicus [2]; 30% in the data set on Rattus norvegicus [3]; 68.1% with Rattus norvegicus [4]; 45.5% in the data set with Rattus norvegicus [7]; 43% with Rattus norvegicus [8]. The MIC was determined as 64 µg/mL (≈ 119 µM) against Escherichia coli (C-600, 24 h); 2.45 µg/mL (≈ 4.54 µM) in the data set with Bacillus subtilis; 93.3 µg/mL (≈ 173 µM) in the data set on Pseudomonas aeruginosa. For the same molecule, the PI in the data set on Rattus norvegicus [6] is 76.08%.

Take `O=C(Nc1ccc(Cl)cc1)c1nn(-c2ccccc2)c(-c2ccccc2)c1/C(=N/O)c1ccccc1`: the values for the Activity entry (with Rattus norvegicus [9]; in data set [5]) were “Non-toxic” and 7.8%, respectively. The MIC was found to be 90.4 µg/mL (≈ 183 µM) against Staphylococcus aureus (NCTC 6571, 24 h); 14.1 µg/mL (≈ 28.6 µM) in the data set with Escherichia coli (C-600, 24 h); 5.82 µg/mL (≈ 11.8 µM) in the data set with Bacillus subtilis; 10.3 µg/mL (≈ 20.9 µM) with Pseudomonas aeruginosa. The UI in the data set on Rattus norvegicus [1] was 7.5. The inhibition in vivo at 100 mg/kg in the data set on Rattus norvegicus [2] turned out to be 55.9%; in the data set with Rattus norvegicus [3], 23.3%; in the data set on Rattus norvegicus [4] it was 60.9%; with Rattus norvegicus [7], 23.6%; in the data set on Rattus norvegicus [8], 47.6%.
